The text below walks through data of PubChem BioAssay.

Activity calls are given as the source filed them.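 How the source made its calls, unless noted: active means Her2 level under about 52% in both replicate screens, with viability over 70% of control (limit read from the data); inconclusive means Her2 under the limit in one screen only, or viability under 70%; inactive means Her2 level above the set limit.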

Assay [1] can be described thus: Her2 expression decrease, cell viability multiplex – SKBR3 breast tumor cells, AlphaScreen, ATP viability, primary screen (AID 461).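 On Her2 level: lower value means less Her2 protein in the cells.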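 On viability: percent of carrier control wells set as 100% viability.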 Particulars: SKBR3 Her2 protein level, 18-24 h, measured here: SKBR3 viability, ATP luminescence, at 10 µM.
Assay [2] deals with Receptor tyrosine-protein kinase erbB-2 (Homo sapiens) (UniProt P04626). The description is as above. Particulars: 18-24 h, at 10 µM, stronger effect = lower value.
Assay [3] is described as follows: reduced viability of SK-BR-3 breast cancer cells – cell-based, 24 h, human, pilot screen (AID 572;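 active means viability at or below 10% of carrier control in both of two separate runs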;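 further: compound exposure lasted between 18 and 24 h rather than exactly 24 h; 100% = carrier-treated control wells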). Particulars: SK-BR-3 viability, CellTiter-Glo luminescence, at 10 µM, stronger effect = lower value. In general terms: ATP-based viability assays read luminescence as a measure of living cells.
Assay [4] can be described thus: HUVEC growth inhibition – cell-based, human, primary screen (AID 575;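 active means viability at or below 30% in both replicate assays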;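 further: 100% = median of untreated cell wells with 0.1% DMSO on each plate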). The conditions noted are these: HUVEC proliferation, CellTiter-Glo luminescence, 72 h; at 10 µM; stronger effect = lower value. The gist of the method: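 Timing: 72 h treatment at 37 °C; material: HUVEC primary cells; technique: CellTiter-Glo luminescence measuring cellular ATP; controls: vehicle and MePR control wells; measure: percent of median DMSO-control luminescence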

A short description of assay [5]: H69AR cell proliferation blockers – human, duplicate replicates, primary screen (AID 580;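 active means viability at or under a set limit in both replicates, limit being median viability minus 3 SD, cut at about 48% in these data, passing the limit was not always enough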;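 further: 100% = mean luminescence of untreated wells and 0% = no signal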). The conditions noted are these: H69AR lung tumor cells viability, ATP luminescence, 72 h; at 10 µM; stronger effect = lower value.
A short description of assay [6]: MRP1 drug-resistance reversers in H69AR cells – cell-based, doxorubicin co-treatment, pilot screen (AID 601;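 active means viability loss from added drug above about 55%, and viability with drug at most 40%, in both replicates, limit read from the data, passing the limit was not always enough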). The conditions noted are these: CellTiter-Glo, 72 h, at 10 µM; for differential viability (reversal): stronger effect = higher value.
Assay [7] is described as follows: yeast transport mutant growth inhibition pilot in 384-well plates, post-Golgi transport modulator project (AID 636; in the data active means inhibition above about 31%). Particulars: absorbance 615 nm, about 18 h, stronger effect = higher value.
A short description of assay [8]: growth suppression of yeast trafficking mutant, preliminary HTS, modulators of trafficking downstream of Golgi apparatus project, 1536-format plate, OD 615 nm (AID 637; in the data active means inhibition above about 30%). Particulars: yeast transport mutant growth, absorbance 615 nm, 18 h; stronger effect = higher value.
The mark [9] stands for this setting: H69AR cells + 2 uM doxorubicin, measured here: viability with 2 uM doxorubicin, stronger effect = lower value.
[10] abbreviates: H69AR cells, compound alone cytotoxicity.

The term viability denotes a read-out of living cells in per cent, often relative to untreated cells. The inhibition is the change of the read-out against control, counted positive when it falls.

Chain of Receptor tyrosine-protein kinase erbB-2 (Homo sapiens) (P04626 whole entry, looked up): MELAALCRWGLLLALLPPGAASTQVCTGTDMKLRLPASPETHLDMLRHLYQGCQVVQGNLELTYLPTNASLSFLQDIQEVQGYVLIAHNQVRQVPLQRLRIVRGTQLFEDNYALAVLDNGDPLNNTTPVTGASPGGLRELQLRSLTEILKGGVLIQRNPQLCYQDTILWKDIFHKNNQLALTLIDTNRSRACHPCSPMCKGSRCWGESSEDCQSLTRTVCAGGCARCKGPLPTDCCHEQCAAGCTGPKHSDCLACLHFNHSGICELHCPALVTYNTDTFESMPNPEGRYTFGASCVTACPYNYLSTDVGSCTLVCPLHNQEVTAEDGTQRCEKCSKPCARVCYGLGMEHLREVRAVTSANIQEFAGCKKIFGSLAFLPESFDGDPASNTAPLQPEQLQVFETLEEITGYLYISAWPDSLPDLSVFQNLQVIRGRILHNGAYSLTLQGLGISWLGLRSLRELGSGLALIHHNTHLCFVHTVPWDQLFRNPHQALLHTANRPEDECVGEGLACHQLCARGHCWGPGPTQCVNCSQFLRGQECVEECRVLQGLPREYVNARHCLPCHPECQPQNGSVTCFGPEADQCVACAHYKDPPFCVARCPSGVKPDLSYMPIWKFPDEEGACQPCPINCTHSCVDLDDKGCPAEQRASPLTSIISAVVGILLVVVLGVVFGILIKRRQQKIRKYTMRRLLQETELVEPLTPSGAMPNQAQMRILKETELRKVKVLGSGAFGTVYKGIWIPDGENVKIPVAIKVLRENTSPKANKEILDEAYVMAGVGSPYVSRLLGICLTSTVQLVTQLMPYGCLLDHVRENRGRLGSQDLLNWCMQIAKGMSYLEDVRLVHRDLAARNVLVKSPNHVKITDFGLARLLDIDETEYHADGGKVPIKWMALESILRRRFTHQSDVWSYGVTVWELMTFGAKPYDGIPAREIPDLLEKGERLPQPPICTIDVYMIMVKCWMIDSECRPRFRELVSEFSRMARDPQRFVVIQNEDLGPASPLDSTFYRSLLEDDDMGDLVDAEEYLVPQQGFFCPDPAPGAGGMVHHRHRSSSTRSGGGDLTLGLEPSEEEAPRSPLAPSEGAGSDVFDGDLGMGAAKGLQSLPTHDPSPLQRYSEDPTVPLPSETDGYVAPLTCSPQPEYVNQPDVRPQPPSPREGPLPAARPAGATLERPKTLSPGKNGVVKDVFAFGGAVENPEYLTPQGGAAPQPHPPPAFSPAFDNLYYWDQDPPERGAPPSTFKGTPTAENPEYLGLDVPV

For `CCn1c(CSc2ncccn2)nnc1SCC(=O)N1c2ccccc2CC1C` (stereo not given), the viability in assay [1] was 96%; in assay [3], 96% (inactive); in assay [4], 87.5% (inactive); in assay [5], 96.3% (inactive); in assay [6] (setting [9]) it was 84.3%; in assay [6] (setting [10]), 96.3%. Also, in assay [2], the Her2 level is 87.5% (inactive). The differential viability (reversal) in assay [6] (H69AR cells + 2 uM doxorubicin) is 11.9% (inactive). Besides, the figures for the inhibition in assay [7] and in assay [8] were -5.73% (inactive) and 5.41% (inactive), respectively.

Take `O=c1[nH]c2cc3c(cc2cc1C(c1nnnn1Cc1ccccc1)N1CCCc2ccccc21)OCO3` (stereo not given): the viability in assay [1] is 98.5%; in assay [3], 98.5% (inactive); in assay [4], 79.3% (inactive); in assay [5], 61.6% (inactive); in assay [6] (setting [9]), 61.8%; in assay [6] (setting [10]), 61.6%. The Her2 level in assay [2] was 95.5% (inactive). For the same compound, in assay [6] (H69AR cells + 2 uM doxorubicin), the differential viability (reversal) is -0.235% (inactive). Besides, the inhibition was -3.73% (inactive) in assay [7] and 4.43% (inactive) in assay [8].

With `CCCCOc1ccc(-c2ncc(C(=O)OCC)c(N)n2)cc1`, the viability is 89.5% in assay [1]; 89.5% (inactive) in assay [3]; 103% (inactive) in assay [4]; 90% (inactive) in assay [5]; 81.5% in assay [6] (setting [9]); 90% in assay [6] (setting [10]). For the same compound, the Her2 level in assay [2] was 88% (inactive). Besides, the differential viability (reversal) in assay [6] (H69AR cells + 2 uM doxorubicin) was 8.43% (inactive). For the same compound, the figures for the inhibition in assay [7] and in assay [8] were -6.8% (inactive) and -6.03% (inactive), respectively.

On to `CCOC(=O)c1[nH]c(C)c(C(=O)Nc2ccccc2F)c1C`, for which the viability in assay [1] is 89.5%; in assay [3], 89.5% (inactive); in assay [4], 61.8% (inactive); in assay [5] it was 16.1% (active); in assay [6] (setting [9]), 67.1%; in assay [6] (setting [10]), 16.1%. In assay [2], the Her2 level was 75.5% (inactive). The differential viability (reversal) in assay [6] (H69AR cells + 2 uM doxorubicin) is -51% (inactive). Besides, the results for the inhibition in assay [7] and in assay [8] were -4.47% (inactive) and 4.13% (inactive), respectively.

For `CCOc1ccc(OCC)c(NC(=O)C2CCN(S(=O)(=O)c3cnc[nH]3)CC2)c1`, the viability in assay [1] was 95.5%; in assay [3], 95.5% (inactive); in assay [4], 96.2% (inactive); in assay [5], 111% (inactive); in assay [6] (setting [9]) it was 100%; in assay [6] (setting [10]), 111%. Further, in assay [2], the Her2 level was 99% (inactive). The differential viability (reversal) in assay [6] (H69AR cells + 2 uM doxorubicin) was 11.1% (inactive). The results for the inhibition in assay [7] and in assay [8] were -2.37% (inactive) and -2.74% (inactive), respectively.

For the compound `O=C1CCC(c2ccccc2)N1C(=O)c1cccnc1` (stereo not given), the viability in assay [1] was 129%; in assay [3] it was 129% (inactive); in assay [4], 105% (inactive); in assay [5], 98.8% (inactive); in assay [6] (setting [9]), 90.2%; in assay [6] (setting [10]), 98.8%. Also, in assay [2], the Her2 level is 95.5% (inactive). The differential viability (reversal) in assay [6] (H69AR cells + 2 uM doxorubicin) is 8.63% (inactive). In addition, the inhibition in assay [7] is -6.58% (inactive); in assay [8], -4.29% (inactive).

Regarding `Cn1c(NCc2cccc(Br)c2)nc2ccccc21`, the viability was 87% in assay [1]; 87% (inactive) in assay [3]; 83.7% (inactive) in assay [4]; 81.1% (inactive) in assay [5]; 73.9% in assay [6] (setting [9]); 81.1% in assay [6] (setting [10]). Moreover, the Her2 level in assay [2] was 86.5% (inactive). Moreover, in assay [6] (H69AR cells + 2 uM doxorubicin), the differential viability (reversal) is 7.16% (inactive). The inhibition was -4.27% (inactive) in assay [7] and -3.87% (inactive) in assay [8].

Consider `CN(CC(=O)Nc1sccc1C#N)C1CCCCC1`, for which the viability in assay [1] was 106%; in assay [3], 106% (inactive); in assay [4], 89.8% (inactive); in assay [5] it was 93.2% (inactive); in assay [6] (setting [9]) it was 87.7%; in assay [6] (setting [10]), 93.2%. Besides, in assay [2], the Her2 level is 104% (inactive). Moreover, the differential viability (reversal) in assay [6] (H69AR cells + 2 uM doxorubicin) is 5.53% (inactive). Moreover, the figures for the inhibition in assay [7] and in assay [8] were -6.67% (inactive) and -4.44% (inactive), respectively.

For the compound `CCOCCn1c(CN2CCN(c3cccc(Cl)c3)CC2)nc2c1c(=O)n(C)c(=O)n2C`, the viability in assay [1] is 85%; in assay [3] it was 85% (inactive); in assay [4], 94.5% (inactive); in assay [5], 80.1% (inactive); in assay [6] (setting [9]), 38.6%; in assay [6] (setting [10]) it was 80.1%. For the same compound, the Her2 level in assay [2] is 110% (inactive). Besides, the differential viability (reversal) in assay [6] (H69AR cells + 2 uM doxorubicin) was 41.5% (inactive). Besides, the inhibition in assay [7] is -3.07% (inactive); in assay [8], -6.17% (inactive).

For `O=C(c1cccc(C(=O)N2CCN(c3ccc(F)cc3)CC2)c1)N1CCN(c2ccc(F)cc2)CC1`, the viability is 110% in assay [1]; 110% (inactive) in assay [3]; 74% (inactive) in assay [4]; 73.4% (inactive) in assay [5]; 49.4% in assay [6] (setting [9]); 73.4% in assay [6] (setting [10]). Moreover, in assay [2], the Her2 level is 102% (inactive). Also, the differential viability (reversal) in assay [6] (H69AR cells + 2 uM doxorubicin) was 24% (inactive). The inhibition in assay [7] was 3.51% (inactive); in assay [8], 2.95% (inactive).

Take `COC(=O)c1nc(N)sc1-c1ccccc1`: the viability is 96% in assay [1]; 96% (inactive) in assay [3]; 95.1% (inactive) in assay [4]; 93.3% (inactive) in assay [5]; 80% in assay [6] (setting [9]); 93.3% in assay [6] (setting [10]). Also, in assay [2], the Her2 level is 93% (inactive). In addition, the differential viability (reversal) in assay [6] (H69AR cells + 2 uM doxorubicin) is 13.3% (inactive). Also, the inhibition is -6.13% (inactive) in assay [7] and 1.43% (inactive) in assay [8].

On to `COc1ccc(-c2nnn(CCc3nn[nH]n3)n2)cc1OC`, for which the viability in assay [1] was 119%; in assay [3] it was 119% (inactive); in assay [4] it was 96.9% (inactive); in assay [5] it was 95.5% (inactive); in assay [6] (setting [9]) it was 99.2%; in assay [6] (setting [10]) it was 95.5%. Further, the Her2 level in assay [2] is 98.5% (inactive). The differential viability (reversal) in assay [6] (H69AR cells + 2 uM doxorubicin) was -3.76% (inactive). Further, the figures for the inhibition in assay [7] and in assay [8] were -3.6% (inactive) and 9.18% (inactive), respectively.

Take `O=C(CSc1nnnn1C1CCCC1)N1CCN(C(=O)c2ccco2)CC1`: the viability in assay [1] was 82%; in assay [3], 82% (inactive); in assay [4], 105% (inactive); in assay [5], 105% (inactive); in assay [6] (setting [9]), 103%; in assay [6] (setting [10]), 105%. Moreover, the Her2 level in assay [2] was 89.5% (inactive). Besides, in assay [6] (H69AR cells + 2 uM doxorubicin), the differential viability (reversal) is 1.94% (inactive). Moreover, the inhibition in assay [7] was -3.11% (inactive); in assay [8] it was 4.59% (inactive).
